The source of these data is ChEMBL document CHEMBL2434834, “Synthesis of pyrido[2,1-a]isoquinolin-4-ones and oxazino[2,3-a]isoquinolin-4-ones: new inhibitors of mitochondrial respiratory chain” (Eur J Med Chem, 2013).

Molecules are shown by their SMILES.

By IC50 is commonly meant the concentration at which inhibition is half-maximal. A low value points to higher potency.

A short description of the first experiment: Inhibition of NADH oxidase in beef heart sub-mitochondrial particles by UV-spectrophotometric analysis. The arrangement: species or system Bos taurus. The essentials: (§1)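 Inverted beef-heart submitochondrial particles were made by extensive sonication of frozen-thawed mitochondria and stored at -70 °C at 28 mg/mL protein (Bradford). After incubation with inhibitor, particles were diluted to […] in 50 mM potassium phosphate pH 7.4 with 1 mM EDTA, at 22 °C with NADH. Aerobic NADH oxidation was followed at 340 nm (ε 6.22 mM⁻¹ cm⁻¹), with rates taken from the linear decrease at increasing inhibitor concentrations.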
Regarding `COc1cc2c(cc1OC)C1(Cc3ccccc3)OC(C)=CC(=O)N1CC2` (stereo not given), the IC50 is 1530 nM. `COc1cc2c(cc1OC)C1(C)OC(c3ccco3)=CC(=O)N1CC2` (stereo not given): it took 900 nM to reach half-maximal inhibition (IC50). With `COc1cc2c(cc1OC)-c1cc(-c3ccccc3)cc(=O)n1CC2`, the IC50 is > 30000 nM. As for `COc1cc2c(cc1OC)-c1cc(-c3ccco3)cc(=O)n1CC2`, the IC50 came out at 12500 nM. On the same count and under the same terms, to `C=C(C)[C@H]1Cc2c(ccc3c2O[C@@H]2COc4cc(OC)c(OC)cc4[C@@H]2C3=O)O1` [ROTENONE] belongs 5.1 nM. As for `COc1cc2c(cc1OC)C1(C)OC(C)=CC(=O)N1CC2` (stereo not given), the IC50 stood at 1360 nM. This IC50 is about 270-fold higher than that of the compound before. For `COc1cc2c(cc1OC)C1(C)OC(c3ccccc3)=CC(=O)N1CC2` (stereo not given), the IC50 is 1320 nM. As to `COc1cc2c(cc1OC)C1(Cc3ccccc3Br)OC(C)=CC(=O)N1CC2` (stereo not given), the IC50 was found to be 1390 nM. With `COc1cc2c(cc1OC)-c1c(-c3ccccc3Br)c(C)cc(=O)n1CC2`, the IC50 was determined as 4240 nM.

Compound `COc1cc2c(cc1OC)-c1cc(C)cc(=O)n1CC2` came in with an IC50 of 8230 nM. `Cc1cc2n(c(=O)c1)CCc1cc(O)c(O)cc1-2` came in with an IC50 of 3440 nM.

For `COc1cc2c(cc1OC)-c1c(-c3ccccc3)c(C)cc(=O)n1CC2`, the IC50 came to 4690 nM.

A further experiment in a line: Inhibition of NADH oxidase in beef heart sub-mitochondrial particles after 5 mins. Further details: species or system Bos taurus. The essentials: as §1
`COc1cc(O)c2nc3n(c(=O)c2c1)-c1ccccc1C(=O)N1CCC[C@@H]31` had an IC50 of 2500 nM. In turn, `COc1ccc2nc3n(c(=O)c2c1)-c1ccccc1C(=O)N1CCC[C@@H]31` displayed an IC50 of 1500 nM. In the case of `CC(C)Cc1cnc(CC(C)C)c(=O)[nH]1`, half-maximal inhibition (IC50) required 13000 nM. Against the preceding compound, the IC50 is about 8.7-fold higher.
